Assay results from ChEMBL document CHEMBL3232844, “Synthesis and structure activity relationships of schweinfurthin indoles” (2014).

What was measured:
Type in all cases: functional
TK-10 = assay: Cytotoxicity against human TK10 cells
Summary of the method: (§1)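 Cell line run as part of the 60-cell-line screening panel; growth inhibition was reported as a GI50 for each line.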

SK-OV-3 = assay: Cytotoxicity against human SKOV3 cells
Summary of the method: (§2)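 Tested in a 60-cell-line human tumor panel screen; the read-out is growth inhibition, reported as GI50 for each cell line.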

MCF7 = assay: Cytotoxicity against human MCF7 cells; summary of the method: as §2
A549 = assay: Cytotoxicity against human A549 cells; summary of the method: as §2
HCC 2998 = assay: Cytotoxicity against human HCC2998 cells; summary of the method: as §2
HL-60(TB) = assay: Cytotoxicity against human HL-60(TB) cells
Summary of the method: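 Tested within the NCI 60-cell-line screen, with GI50 as the read-out. Values are the average of two independent experiments. The lowest concentration tested was 10 nM.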

[1] = Cytotoxicity against human OVCAR4 cells; summary of the method: as §2
CCRF-CEM = assay: Cytotoxicity against human CCRF-CEM cells
SR = assay: Cytotoxicity against human SR cells; summary of the method: as §1
[2] = Cytotoxicity against human HCT15 cells; summary of the method: as §2
HCT-116 = assay: Cytotoxicity against human HCT116 cells; summary of the method: as §2
U-251 = assay: Cytotoxicity against human U251 cells; summary of the method: as §1
CAKI-1 = assay: Cytotoxicity against human Caki1 cells; summary of the method: as §2
MOLT-4 = assay: Cytotoxicity against human MOLT4 cells; summary of the method: as §2
IGROV-1 = assay: Cytotoxicity against human IGROV1 cells; summary of the method: as §2
[3] = Cytotoxicity against human UACC62 cells; summary of the method: as §1
NCI-H322M = assay: Cytotoxicity against human NCI-H322M cells; summary of the method: as §2
[4] = Cytotoxicity against human NCI-ADR-RES cells; summary of the method: as §2
MDA-MB-435 = assay: Cytotoxicity against human MDA-MB-435 cells; summary of the method: as §2
SF-268 = assay: Cytotoxicity against human SF268 cells; summary of the method: as §2
LOX IMVI = assay: Cytotoxicity against human LOXIMVI cells; summary of the method: as §2
NCI-H460 = assay: Cytotoxicity against human NCI-H460 cells; summary of the method: as §2
SK-MEL-5 = assay: Cytotoxicity against human SK-MEL-5 cells; summary of the method: as §2
DU-145 = assay: Cytotoxicity against human DU145 cells; summary of the method: as §2
T47D = assay: Cytotoxicity against human T47D cells; summary of the method: as §1
MDA-MB-231 = assay: Cytotoxicity against human MDA-MB-231 cells; summary of the method: as §2
SN12C = assay: Cytotoxicity against human SN12C cells; summary of the method: as §2
COLO 205 = assay: Cytotoxicity against human COLO205 cells; summary of the method: as §2
786-0 = assay: Cytotoxicity against human 786-0 cells; summary of the method: as §2
[5] = Cytotoxicity against human OVCAR5 cells; summary of the method: as §2
ACHN = assay: Cytotoxicity against human ACHN cells; summary of the method: as §2
BT-549 = assay: Cytotoxicity against human BT549 cells; summary of the method: as §2
A498 = assay: Cytotoxicity against human A498 cells; summary of the method: as §2
HT-29 = assay: Cytotoxicity against human HT-29 cells; summary of the method: as §2
SK-MEL-2 = assay: Cytotoxicity against human SK-MEL-2 cells; summary of the method: as §2
SF-295 = assay: Cytotoxicity against human SF295 cells; summary of the method: as §2
SF-539 = assay: Cytotoxicity against human SF539 cells; summary of the method: as §2
HOP-62 = assay: Cytotoxicity against human HOP62 cells; summary of the method: as §2
SNB-19 = assay: Cytotoxicity against human SNB19 cells; summary of the method: as §2
PC-3 = assay: Cytotoxicity against human PC3 cells; summary of the method: as §2
KM12 = assay: Cytotoxicity against human KM12 cells; summary of the method: as §2
SNB-75 = assay: Cytotoxicity against human SNB75 cells; summary of the method: as §1
[6] = Cytotoxicity against human UACC257 cells; summary of the method: as §1
[7] = read-out: pLC50 (the source's name) (converted)

Structure (SMILES): COc1cc(/C=C/c2cc(O)c3ccn(C)c3c2)cc2c1O[C@]1(C)CC[C@@H](O)C(C)(C)[C@H]1C2
- GI50 (TK-10): 3.72 µM
- LC50 (TK-10): > 100 µM
- TGI (TK-10; read-out: pTGI (converted)): 64.6 µM
- GI50 (SK-OV-3): 3.02 µM
- LC50 (SK-OV-3): > 100 µM
- TGI (SK-OV-3; read-out: pTGI (converted)): 72.4 µM
- GI50 (MCF7): 0.741 µM
- LC50 (MCF7): > 100 µM
- TGI (MCF7; read-out: pTGI (converted)): 42.7 µM
- GI50 (A549): 4.9 µM
- CC50 (A549; [7]): > 100 µM
- TGI (A549; read-out: pTGI (converted)): 64.6 µM
- GI50 (HCC 2998): 4.57 µM
- CC50 (HCC 2998; [7]): > 100 µM
- TGI (HCC 2998; read-out: pTGI (converted)): 29.5 µM
- GI50 (HL-60(TB)): 1.23 µM
- CC50 (HL-60(TB); [7]): > 100 µM
- TGI (HL-60(TB); read-out: pTGI (converted)): 58.9 µM
- GI50 ([1]; OVCAR-4): 4.27 µM
- CC50 ([1]; OVCAR-4, read-out: pLC50 (the source's name) (converted)): > 100 µM
- TGI ([1]; OVCAR-4, read-out: pTGI (converted)): > 100 µM
- GI50 (CCRF-CEM): 0.38 µM
- CC50 (CCRF-CEM; [7]): > 100 µM
- TGI (CCRF-CEM; read-out: pTGI (converted)): > 100 µM
- GI50 (SR): 0.468 µM
- CC50 (SR; [7]): > 100 µM
- TGI (SR; read-out: pTGI (converted)): > 100 µM
- GI50 ([2]; HCT-15): 0.832 µM
- CC50 ([2]; HCT-15, read-out: pLC50 (the source's name) (converted)): > 100 µM
- TGI ([2]; HCT-15, read-out: pTGI (converted)): 4.37 µM
- GI50 (HCT-116): 1.17 µM
- CC50 (HCT-116; [7]): > 100 µM
- TGI (HCT-116; read-out: pTGI (converted)): 47.9 µM
- GI50 (U-251): 0.417 µM
- CC50 (U-251; [7]): > 100 µM
- TGI (U-251; read-out: pTGI (converted)): 63.1 µM
- GI50 (CAKI-1): 2.29 µM
- LC50 (CAKI-1): > 100 µM
- TGI (CAKI-1; read-out: pTGI (converted)): 21.9 µM
- GI50 (MOLT-4): 0.447 µM
- CC50 (MOLT-4; [7]): > 100 µM
- TGI (MOLT-4; read-out: pTGI (converted)): 10.2 µM
- GI50 (IGROV-1): 2.82 µM
- CC50 (IGROV-1; [7]): > 100 µM
- TGI (IGROV-1; read-out: pTGI (converted)): 46.8 µM
- GI50 ([3]; UACC-62): 0.316 µM
- CC50 ([3]; UACC-62, read-out: pLC50 (the source's name) (converted)): 77.6 µM
- TGI ([3]; UACC-62, read-out: pTGI (converted)): 2.09 µM
- GI50 (NCI-H322M): 12.9 µM
- CC50 (NCI-H322M; [7]): > 100 µM
- TGI (NCI-H322M; read-out: pTGI (converted)): > 100 µM
- GI50 [4]: 9.55 µM
- CC50 [4, 7]: > 100 µM
- TGI ([4]; read-out: pTGI (converted)): 69.2 µM
- GI50 (MDA-MB-435): 1.45 µM
- CC50 (MDA-MB-435; [7]): > 100 µM
- TGI (MDA-MB-435; read-out: pTGI (converted)): 47.9 µM
- GI50 (SF-268): 2.04 µM
- CC50 (SF-268; [7]): > 100 µM
- TGI (SF-268; read-out: pTGI (converted)): 66.1 µM
- GI50 (LOX IMVI): 0.977 µM
- CC50 (LOX IMVI; [7]): > 100 µM
- TGI (LOX IMVI; read-out: pTGI (converted)): 50.1 µM
- GI50 (NCI-H460): 1.66 µM
- CC50 (NCI-H460; [7]): > 100 µM
- TGI (NCI-H460; read-out: pTGI (converted)): > 100 µM
- GI50 (SK-MEL-5): 1.15 µM
- CC50 (SK-MEL-5; [7]): 5.25 µM
- TGI (SK-MEL-5; read-out: pTGI (converted)): 2.45 µM
- GI50 (DU-145): 3.8 µM
- LC50 (50% lethal concentration) (DU-145): > 100 µM
- TGI (DU-145; read-out: pTGI (converted)): 91.2 µM
- GI50 (T47D): 5.62 µM
- CC50 (T47D; [7]): > 100 µM
- TGI (T47D; read-out: pTGI (converted)): 60.3 µM
- GI50 (MDA-MB-231): 1.12 µM
- LC50 (MDA-MB-231): > 100 µM
- TGI (MDA-MB-231; read-out: pTGI (converted)): 28.2 µM
- GI50 (SN12C): 6.92 µM
- LC50 (SN12C): > 100 µM
- TGI (SN12C; read-out: pTGI (converted)): 91.2 µM
- GI50 (COLO 205): 1.66 µM
- CC50 (COLO 205; [7]): 7.08 µM
- TGI (COLO 205; read-out: pTGI (converted)): 3.47 µM
- GI50 (786-0): 0.186 µM
- LC50 (concentration killing 50% of cells) (786-0): > 100 µM
- GI50 ([5]; OVCAR-5): 12.3 µM
- CC50 ([5]; OVCAR-5, read-out: pLC50 (the source's name) (converted)): > 100 µM
- TGI ([5]; OVCAR-5, read-out: pTGI (converted)): 77.6 µM
- GI50 (ACHN): 0.776 µM
- LC50 (concentration killing 50% of cells) (ACHN): > 100 µM
- TGI (ACHN; read-out: pTGI (converted)): 55 µM
- GI50 (BT-549): 1.55 µM
- CC50 (BT-549; [7]): > 100 µM
- TGI (BT-549; read-out: pTGI (converted)): 39.8 µM
- GI50 (A498): 6.03 µM
- CC50 (A498; [7]): 89.1 µM
- TGI (A498; read-out: pTGI (converted)): 38.9 µM
- GI50 (HT-29): 1.86 µM
- CC50 (HT-29; [7]): 63.1 µM
- TGI (HT-29; read-out: pTGI (converted)): 7.41 µM
- GI50 (SK-MEL-2): 0.692 µM
- CC50 (SK-MEL-2; [7]): > 100 µM
- TGI (SK-MEL-2; read-out: pTGI (converted)): 12.9 µM
- GI50 (SF-295; read-out: GI50): 0.76 µM
- GI50 (SF-295; read-out: pGI50 (converted)): 0.759 µM
- TGI (SF-295; read-out: pTGI (converted)): 2.75 µM
- GI50 (SF-539): 0.105 µM
- TGI (SF-539; read-out: pTGI (converted)): 1.38 µM
- GI50 (HOP-62): 0.407 µM
- CC50 (HOP-62; [7]): > 100 µM
- TGI (HOP-62; read-out: pTGI (converted)): 5.01 µM
- GI50 (SNB-19): 1.45 µM
- CC50 (SNB-19; [7]): > 100 µM
- TGI (SNB-19; read-out: pTGI (converted)): > 100 µM
- GI50 (PC-3): 0.575 µM
- LC50 (PC-3): > 100 µM
- TGI (PC-3; read-out: pTGI (converted)): 67.6 µM
- GI50 (KM12): 1.26 µM
- CC50 (KM12; [7]): 34.7 µM
- TGI (KM12; read-out: pTGI (converted)): 7.08 µM
- GI50 (SNB-75): 0.138 µM
- CC50 (SNB-75; [7]): 93.3 µM
- TGI (SNB-75; read-out: pTGI (converted)): 8.91 µM
- GI50 ([6]; UACC-257): 1.74 µM
- CC50 ([6]; UACC-257, read-out: pLC50 (the source's name) (converted)): > 100 µM
- TGI ([6]; UACC-257, read-out: pTGI (converted)): 8.13 µM
